For assay [1], the system named is Staphylococcus aureus. The assay can be described thus: Antibacterial activity against Staphylococcus aureus at 10 to 100 ug/mL after 18 hrs by halo zone test. Type of assay: functional. In short, it runs like this:
(§1)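 Disk diffusion (halo zone). Strains subcultured in BHI, 18 h at 37 °C. Cells suspended in saline by McFarland to about 10^5 CFU/mL, mixed with antibiotic agar at 40 °C and plated. 6.0 mm paper disks loaded with DMSO-stock dilutions of 10, 20, 25, 50 and 100 per mL. Inhibition zone diameter (mm) read after 18 h at 36 °C. Amoxicillin (30) disk positive control, DMSO disk negative control.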

The subject of assay [2] is Streptococcus pyogenes. The assay can be described thus: Antibacterial activity against Streptococcus pyogenes at 10 to 100 ug/mL after 18 hrs by halo zone test. Type of assay: functional. The gist of the method:
as §1

For assay [3], the system named is Salmonella typhimurium. The assay can be described thus: Antibacterial activity against Salmonella Typhimurium at 10 to 100 ug/mL after 18 hrs by halo zone test. Type of assay: functional, Salmonella enterica subsp. enterica serovar Typhimurium. The gist of the method:
as §1

Assay [4] deals with Escherichia coli. The assay can be described thus: Antibacterial activity against Escherichia coli at 10 to 100 ug/mL after 18 hrs by halo zone test. It is filed as functional. In short, it runs like this: as §1
Assay [5] concerns Staphylococcus aureus. The assay can be described thus: Antibacterial activity against Staphylococcus aureus after 18 hrs by macro dilution test. It is filed as functional. In short, it runs like this: (§2)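 Macro-dilution broth test. Each tube received a 24 h old inoculum, standard inoculum about 10^5 CFU/mL. Incubated 18 h at 37 °C. MIC taken visually as the lowest concentration preventing visible growth. Amoxicillin positive control, DMSO negative control.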

Assay [6] relates to Streptococcus pyogenes. The assay can be described thus: Antibacterial activity against Streptococcus pyogenes after 18 hrs by macro dilution test. Type of assay: functional. In short, it runs like this: as §2
Assay [7] concerns Salmonella typhimurium. In words: Antibacterial activity against Salmonella Typhimurium after 18 hrs by macro dilution test. Type of assay: functional, Salmonella enterica subsp. enterica serovar Typhimurium. The following applies: Salmonella enterica. The gist of the method:
as §2

Assay [8] concerns Escherichia coli. In words: Antibacterial activity against Escherichia coli after 18 hrs by macro dilution test. Type of assay: functional. In short, it runs like this:
as §2

Converted amounts (≈) assume the structure as drawn.

The results in this text go back to ChEMBL document CHEMBL1140996, “Synthesis and in vitro antibacterial activity of new steroidal thiosemicarbazone derivatives” (2008).

Usually MIC stands for the lowest concentration found to suppress growth. As to `CC(C)CCC[C@@H](C)[C@H]1CC[C@H]2[C@@H]3/C(=N/NC(=S)NC4CCCCC4)C=C4C[C@@H](Cl)CC[C@]4(C)[C@H]3CC[C@]12C`, the “inhibition zone (IZ)” value in the assay on Staphylococcus aureus [1] was 13.4 mm; with Streptococcus pyogenes [2], 12.2 mm; in the assay with Salmonella typhimurium [3] it was 14.4 mm; in the assay on Escherichia coli [4], 11.8 mm. The MIC against Staphylococcus aureus [5] is 32 µg/mL (≈ 55.7 µM); in the assay with Streptococcus pyogenes [6] it was 64 µg/mL (≈ 111 µM); against Salmonella typhimurium [7] it was 128 µg/mL (≈ 223 µM); in the assay on Escherichia coli [8], 64 µg/mL (≈ 111 µM).

In the case of `CC(=O)O[C@H]1CC[C@@]2(C)C(=C/C(=N\NC(=S)NC3CCCCC3)[C@H]3[C@@H]4CC[C@H]([C@H](C)CCCC(C)C)[C@@]4(C)CC[C@@H]32)C1`, the “inhibition zone (IZ)” value with Staphylococcus aureus [1] is recorded as 14.6 mm; in the assay with Streptococcus pyogenes [2], 16.8 mm; with Salmonella typhimurium [3] it was 14.5 mm; with Escherichia coli [4], 13.2 mm. Further, the MIC with Staphylococcus aureus [5] came out at 64 µg/mL (≈ 107 µM); with Streptococcus pyogenes [6], 64 µg/mL (≈ 107 µM); with Salmonella typhimurium [7] it was 64 µg/mL (≈ 107 µM); in the assay with Escherichia coli [8], 32 µg/mL (≈ 53.5 µM).

In the case of `CC(=O)O[C@H]1CC[C@@]2(C)C(=C/C(=N\NC(=S)NC3CCCC3)[C@H]3[C@@H]4CC[C@H]([C@H](C)CCCC(C)C)[C@@]4(C)CC[C@@H]32)C1`, the “inhibition zone (IZ)” value turned out to be 12.5 mm in the assay on Staphylococcus aureus [1], 11.8 mm in the assay on Streptococcus pyogenes [2], 14.6 mm with Salmonella typhimurium [3] and 12.4 mm in the assay with Escherichia coli [4]. For the same molecule, the MIC stood at 32 µg/mL (≈ 54.8 µM) against Staphylococcus aureus [5], 64 µg/mL (≈ 110 µM) against Streptococcus pyogenes [6], 64 µg/mL (≈ 110 µM) in the assay on Salmonella typhimurium [7] and 32 µg/mL (≈ 54.8 µM) in the assay with Escherichia coli [8].

`CC(C)CCC[C@@H](C)[C@H]1CC[C@H]2[C@@H]3/C(=N/NC(=S)NC4CCCCCCC4)C=C4C[C@@H](Cl)CC[C@]4(C)[C@H]3CC[C@]12C`: the “inhibition zone (IZ)” value amounted to 15.6 mm in the assay on Staphylococcus aureus [1], 14 mm in the assay on Streptococcus pyogenes [2], 14.6 mm with Salmonella typhimurium [3] and 12.4 mm in the assay with Escherichia coli [4]. The MIC against Staphylococcus aureus [5] came out at 64 µg/mL (≈ 106 µM); in the assay with Streptococcus pyogenes [6], 128 µg/mL (≈ 212 µM); in the assay on Salmonella typhimurium [7], 128 µg/mL (≈ 212 µM); in the assay on Escherichia coli [8], 64 µg/mL (≈ 106 µM).

On to `CC(C)CCC[C@@H](C)[C@H]1CC[C@H]2[C@@H]3/C(=N/NC(=S)NC4CCCCCCC4)C=C4CCCC[C@]4(C)[C@H]3CC[C@]12C`, for which the “inhibition zone (IZ)” value is recorded as 9.9 mm with Staphylococcus aureus [1], 11.3 mm in the assay on Streptococcus pyogenes [2], 10.2 mm with Salmonella typhimurium [3] and 10 mm in the assay with Escherichia coli [4]. The minimal inhibitory concentration (MIC) against Staphylococcus aureus [5] amounted to 256 µg/mL (≈ 451 µM); in the assay with Streptococcus pyogenes [6] it was 128 µg/mL (≈ 225 µM); with Salmonella typhimurium [7], 128 µg/mL (≈ 225 µM); with Escherichia coli [8], 256 µg/mL (≈ 451 µM).

For the molecule `CC(C)CCC[C@@H](C)[C@H]1CC[C@H]2[C@@H]3/C(=N/NC(=S)NC4CCCC4)C=C4C[C@@H](Cl)CC[C@]4(C)[C@H]3CC[C@]12C`, the “inhibition zone (IZ)” value in the assay on Staphylococcus aureus [1] was found to be 16.2 mm; in the assay with Streptococcus pyogenes [2], 13.4 mm; with Salmonella typhimurium [3] it was 12.5 mm; in the assay on Escherichia coli [4], 15.6 mm. Moreover, the minimum inhibitory concentration (MIC) turned out to be 64 µg/mL (≈ 114 µM) against Staphylococcus aureus [5], 64 µg/mL (≈ 114 µM) in the assay with Streptococcus pyogenes [6], 128 µg/mL (≈ 228 µM) with Salmonella typhimurium [7] and 64 µg/mL (≈ 114 µM) with Escherichia coli [8].

Take `CC(C)CCC[C@@H](C)[C@H]1CC[C@H]2[C@@H]3/C(=N/NC(=S)NC4CCCC4)C=C4CCCC[C@]4(C)[C@H]3CC[C@]12C`: the “inhibition zone (IZ)” value is 10.4 mm with Staphylococcus aureus [1], 9.5 mm with Streptococcus pyogenes [2], 9.2 mm with Salmonella typhimurium [3] and 9.4 mm in the assay with Escherichia coli [4]. In addition, the MIC came to 256 µg/mL (≈ 487 µM) with Staphylococcus aureus [5], 128 µg/mL (≈ 243 µM) against Streptococcus pyogenes [6], 128 µg/mL (≈ 243 µM) with Salmonella typhimurium [7] and 256 µg/mL (≈ 487 µM) against Escherichia coli [8].

As to `CC(=O)O[C@H]1CC[C@@]2(C)C(=C/C(=N\NC(=S)NC3CCCCCCC3)[C@H]3[C@@H]4CC[C@H]([C@H](C)CCCC(C)C)[C@@]4(C)CC[C@@H]32)C1`, the “inhibition zone (IZ)” value in the assay on Staphylococcus aureus [1] was 12.6 mm; in the assay with Streptococcus pyogenes [2], 11.4 mm; with Salmonella typhimurium [3], 13.6 mm; in the assay with Escherichia coli [4], 13.8 mm. Moreover, the minimum inhibitory concentration (MIC) turned out to be 128 µg/mL (≈ 204 µM) in the assay on Staphylococcus aureus [5], 64 µg/mL (≈ 102 µM) against Streptococcus pyogenes [6], 128 µg/mL (≈ 204 µM) against Salmonella typhimurium [7] and 128 µg/mL (≈ 204 µM) against Escherichia coli [8].

On to `CC(C)CCC[C@@H](C)[C@H]1CC[C@H]2[C@@H]3/C(=N/NC(=S)NC4CCCCC4)C=C4CCCC[C@]4(C)[C@H]3CC[C@]12C`, for which the “inhibition zone (IZ)” value in the assay on Staphylococcus aureus [1] is reported as 10.2 mm; with Streptococcus pyogenes [2] it was 9.2 mm; with Salmonella typhimurium [3] it was 10.4 mm; in the assay on Escherichia coli [4], 7.8 mm. Besides, the MIC against Staphylococcus aureus [5] was found to be 128 µg/mL (≈ 237 µM); with Streptococcus pyogenes [6], 256 µg/mL (≈ 474 µM); against Salmonella typhimurium [7], 256 µg/mL (≈ 474 µM); in the assay with Escherichia coli [8], 128 µg/mL (≈ 237 µM).

Take `CC1(C)S[C@@H]2[C@H](NC(=O)[C@H](N)c3ccc(O)cc3)C(=O)N2[C@H]1C(=O)O` [AMOXICILLIN]: the “inhibition zone (IZ)” value in the assay on Staphylococcus aureus [1] is recorded as 21 mm; in the assay with Streptococcus pyogenes [2], 22.2 mm; with Salmonella typhimurium [3], 25.2 mm; in the assay with Escherichia coli [4] it was 20 mm. For the same molecule, the MIC in the assay with Staphylococcus aureus [5], in the assay on Streptococcus pyogenes [6], in the assay with Salmonella typhimurium [7] and against Escherichia coli [8] was 32 µg/mL (≈ 87.6 µM) throughout.
